Sampled rows, rich in hits. Any-hit rate of the full collection: about 1.8%.
CSN inh: CSN deneddylation inhibition. Q92905. Purified CSN, SCF-Nedd8-OG deneddylation, fluorescence polarization. inhibition, % at 12.5 µM. 360,000 tested, 0.38% active. AID 651999;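 active = pattern-corrected inhibition above about 35%, with an unprinted fluorescence ratio check between 0.5 and 1.5, limit read from the data, passing the limit was not always enough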;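 note: 0% = enzyme with substrate and 100% = substrate without enzyme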
Target sequence (Q92905 whole entry, looked up, one chain of several): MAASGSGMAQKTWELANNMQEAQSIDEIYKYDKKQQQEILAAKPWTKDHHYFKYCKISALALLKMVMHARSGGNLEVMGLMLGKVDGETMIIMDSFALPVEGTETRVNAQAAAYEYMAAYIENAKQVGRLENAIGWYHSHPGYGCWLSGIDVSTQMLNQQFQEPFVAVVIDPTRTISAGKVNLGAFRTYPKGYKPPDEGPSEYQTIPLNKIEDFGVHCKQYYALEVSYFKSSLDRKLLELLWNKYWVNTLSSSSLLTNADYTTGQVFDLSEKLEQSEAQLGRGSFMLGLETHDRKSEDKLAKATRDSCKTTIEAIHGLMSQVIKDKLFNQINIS
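Material: purified human Csn5 enzyme expressed in HEK293T cells / Medium: Tris buffer pH 7.5, NaCl, DTT, Tween-20, trehalose, ovalbumin / Compound dosing: 12.5 µM single point / Schedule: 90 min incubation of compound, enzyme and substrate at room temperature / Signal: fluorescence polarization of the substrate / Control set: no-enzyme wells high, enzyme-with-substrate wells low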
TPT1 inhibitor: blocks Candida albicans tRNA 2'-phosphotransferase; recombinant caTPT1, FP RNA substrate dephosphorylation; inhibition, % at 5 µM; 300,000 tested, 0.81% active; AID 1962;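 active = inhibition above the mean of all tested compounds plus 3 SD, set per screening campaign, cut at about 24% in these data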;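 note: plate controls were DMSO alone for no effect and ferristatin control at 100 nM for full effect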
Rpn11 block: Rpn11 (human) deubiquitinase inhibition | O00487 | human 26S proteasome, Ub4-pepOG fluorescence polarization; 20S core pre-blocked with epoxomicin | AID 588493 | 360,000 tested, 0.59% active | calls only at 20 µM;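 active = inhibition at 20 µM, scaled to each plate's controls, above about 33%, limit read from the data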
Target sequence (O00487 whole entry, looked up): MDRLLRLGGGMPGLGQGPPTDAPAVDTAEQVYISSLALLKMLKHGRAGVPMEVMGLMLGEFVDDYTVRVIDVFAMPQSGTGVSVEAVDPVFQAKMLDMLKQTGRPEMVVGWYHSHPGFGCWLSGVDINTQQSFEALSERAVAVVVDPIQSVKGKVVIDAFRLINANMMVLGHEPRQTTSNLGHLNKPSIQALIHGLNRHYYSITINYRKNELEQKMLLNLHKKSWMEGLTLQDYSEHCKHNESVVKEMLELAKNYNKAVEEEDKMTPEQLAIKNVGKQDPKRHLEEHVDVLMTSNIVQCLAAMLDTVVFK
SUMO HTRF inh: blocks human SUMOylation mediated by UBC9 | P63279 | HTRF SUMOylation assay, SAE1/SAE2 + UBC9, in vitro | inhibition, % at 35 µM | 290,000 tested, 0.36% active; in the data active = inhibition above about 50%, passing the limit was not always enough
HNF4A DNA FP: change in binding of human HNF4 alpha to DNA; 360,000 tested, 0.3% active; HNF4a-FITC DNA binding, fluorescence polarization, 1 h; AID 1224865; P41235; activity change, % at 10 µM; in the data active = activity change above about 30%, passing the limit was not always enough
SENP1 inh: inhibitors of human SENP1 SUMO protease catalytic domain; recombinant SENP1 catalytic domain, CyPet-SUMO1-YPet FRET cleavage; inhibition, % at 10 µM; Q9P0U3; 360,000 tested, 0.21% active;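 active = inhibition at least 30% at 10 µM, raw YFP signal under a set limit, fluorescence ratio 0.5 to 1.5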;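 note: 0% = enzyme with DMSO and 100% = no enzyme wells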
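Test system: hSENP1 catalytic domain, recombinant; Amount: 20 pM final SENP1 enzyme; Medium: Tris pH 8 buffer plus EDTA, NaCl, BME, BSA, NP40, catalase; Schedule: 50 min enzyme reaction, room temperature, light-protected; Technique: FRET fluorescence in CFP and YFP emission channels; Controls: no-enzyme wells low, DMSO-plus-enzyme wells high control.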
Rpn11 inh conf: confirmation of human proteasome Rpn11 inhibitors | purified human 26S proteasome, Ub4-pepOG fluorescence polarization; proteasome pretreated with epoxomicin | 1,900 tested, 29% active | shares compounds with Rpn11 block | AID 602318 | inhibition, % at 20 µM
MMP-2 counter: counter-screen for RPN11 inhibitors: inhibition of human MMP-2 | shares compounds with Rpn11 block | recombinant MMP-2, FRET peptide cleavage fluorescence | inhibition, % at 20 µM | 1,900 tested, 4% active | AID 602330;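 note: human MMP-2 activated beforehand with APMA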
Thrombin inh: counter-screen for RPN11 inhibitors: inhibition of bovine thrombin; shares compounds with Rpn11 block; bovine thrombin cleavage of Ub4-pepOG, fluorescence polarization; inhibition, % at 20 µM; 1,900 tested, 13% active;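 active = mean inhibition at least 40% at 20 µM, or signal 3 deviations below plate average, so some actives read negative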;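 note: plate controls were thrombin with DMSO for no effect and buffer wells lacking thrombin for full effect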
* marks the source's active call; other numbers are inactive results. Cut-off read from the data, not from the text of the source, unless noted: active = inhibition above about 40%; inactive = the rest.

What do the screens show for `Cc1cccc(C)c1N=Cc1c(O)n(-c2nccs2)c(=O)c2ccccc12`?
CSN inh: -7.1; TPT1 inhibitor: 1.1; Rpn11 block: inactive; SUMO HTRF inh: -10.1; HNF4A DNA FP: 1.0; SENP1 inh: -5.7

How did N#CCCN(C(=O)CO/N=C/c1cccc([N+](=O)[O-])c1)c1ccccc1 do in these assays?
CSN inh: 3.1; TPT1 inhibitor: -2.1; Rpn11 block: inactive; SUMO HTRF inh: 8.1; HNF4A DNA FP: -1.2; SENP1 inh: 4.0

How did COc1cc([C@H]2c3[nH]c4ccccc4c3C[C@H]3C(=O)N4[C@@H](c5cc(OC)c(OC)c(OC)c5)c5[nH]c6ccccc6c5C[C@H]4C(=O)N23)cc(OC)c1OC do in these assays?
CSN inh: -0.1; TPT1 inhibitor: -1.7; Rpn11 block: inactive; SUMO HTRF inh: 15.8; HNF4A DNA FP: -0.4; SENP1 inh: -55.5

How did CCc1ccc(OCC(=O)NNC(=O)CSc2ncnc3sc(C)c(C)c23)cc1 do in these assays?
CSN inh: 17.6; TPT1 inhibitor: -1.5; Rpn11 block: active; SUMO HTRF inh: -18.2; HNF4A DNA FP: -10.4; SENP1 inh: -5.1; Rpn11 inh conf: -11.6; MMP-2 counter: -30.7; Thrombin inh: -23.5

How did Cc1ccnc2c1ccc1c(C)ccnc12 do in these assays?
CSN inh: -2.2; Rpn11 block: active; HNF4A DNA FP: 1.4; SENP1 inh: 0.4; Rpn11 inh conf: 34.0; MMP-2 counter: 5.9; Thrombin inh: -0.7

How did O=C1C(=Cc2cn(-c3ccccc3)nc2-c2ccc(OCc3ccc(Cl)cc3)cc2)SC(=S)N1CCS(=O)(=O)O do in these assays?
CSN inh: 79.8*; Rpn11 block: active; HNF4A DNA FP: -58.7; SENP1 inh: -9.5; Rpn11 inh conf: 103.8*; MMP-2 counter: 64.6*; Thrombin inh: 182.9*

Results for CC(C)S(=O)(=O)C1=NSC2=NC(=O)/C(=C\c3ccc(-c4ccccc4)o3)C(=N)N21 ?
CSN inh: 11.5; TPT1 inhibitor: 11.8; Rpn11 block: active; SUMO HTRF inh: 24.0; HNF4A DNA FP: 25.2; SENP1 inh: -25.5; Rpn11 inh conf: 36.5; MMP-2 counter: 13.8; Thrombin inh: 19.6

Results for Cc1ccc(NC(=O)c2ccc(N/N=C/c3cccc(O)c3)c([N+](=O)[O-])c2)cc1 ?
CSN inh: 12.6; TPT1 inhibitor: 0.3; Rpn11 block: inactive; SUMO HTRF inh: 29.4; HNF4A DNA FP: 6.7; SENP1 inh: 7.8

How did O=C(Nc1ccc2nn(-c3ccccc3)nc2c1)c1ccc2c(c1)OCCO2 do in these assays?
CSN inh: 0.5; TPT1 inhibitor: 2.3; Rpn11 block: inactive; SUMO HTRF inh: 27.9; HNF4A DNA FP: 0.3; SENP1 inh: 2.1

How did CC(C)Nc1nc(Oc2ccc(=O)n(-c3ccccc3)n2)nc(N(C)C)n1 do in these assays?
CSN inh: -0.8; TPT1 inhibitor: -2.4; Rpn11 block: active; SUMO HTRF inh: 1.4; HNF4A DNA FP: -35.3; SENP1 inh: -0.4; Rpn11 inh conf: 4.8; MMP-2 counter: -6.7; Thrombin inh: 1.6

Results for COc1cccc(NC(=O)Nc2nnc(Cc3ccccc3F)s2)c1 ?
CSN inh: 2.5; TPT1 inhibitor: -0.5; Rpn11 block: inactive; SUMO HTRF inh: 29.3; HNF4A DNA FP: 1.0; SENP1 inh: 4.4

Results for COCC(C)n1c(=O)sc2ccccc2c1=O (stereo not given) ?
CSN inh: -8.2; TPT1 inhibitor: 3.5; Rpn11 block: inactive; SUMO HTRF inh: 8.7; HNF4A DNA FP: 2.8; SENP1 inh: 0.0

Results for O=C(Nc1ccc2nn(-c3ccccc3)nc2c1)c1ccc(Br)o1 ?
CSN inh: 25.8; TPT1 inhibitor: 4.3; Rpn11 block: active; SUMO HTRF inh: 36.8; HNF4A DNA FP: -2.4; SENP1 inh: -16.4; Rpn11 inh conf: 34.8; MMP-2 counter: 38.3; Thrombin inh: -5.8

How did CN(C)c1ccc(NC(=O)c2sc(SCC(=O)Nc3nccs3)nc2N)cc1 do in these assays?
CSN inh: 0.8; TPT1 inhibitor: -1.4; Rpn11 block: inactive; SUMO HTRF inh: -16.2; HNF4A DNA FP: 1.4; SENP1 inh: 7.3

What do the screens show for `c1coc(-c2nnc(SCc3nc4ccccc4[nH]3)o2)c1`?
CSN inh: 24.5; TPT1 inhibitor: 6.6; Rpn11 block: active; SUMO HTRF inh: 10.8; HNF4A DNA FP: 27.9; SENP1 inh: -41.1; Rpn11 inh conf: -2.5; MMP-2 counter: -1.4; Thrombin inh: -11.7

How did COc1cccc(/C=N/NC(=O)c2[nH]c(C)c(C(=O)N/N=C/c3cccc(OC)c3)c2C)c1 do in these assays?
CSN inh: -0.2; TPT1 inhibitor: 1.7; Rpn11 block: active; SUMO HTRF inh: 16.0; HNF4A DNA FP: -1.3; SENP1 inh: 2.9; Rpn11 inh conf: 44.8*; MMP-2 counter: -2.0; Thrombin inh: 1.8

Results for CCN(CC)S(=O)(=O)c1cc(OC)ccc1N=Nc1ccc(O)c2ncccc12 ?
CSN inh: 1.8; Rpn11 block: active; SUMO HTRF inh: -47.2; HNF4A DNA FP: 3.6; SENP1 inh: 2.9; Rpn11 inh conf: 48.0*; MMP-2 counter: 42.6*; Thrombin inh: 0.4

Results for CCCC(=O)NC(c1cccs1)c1cc([N+](=O)[O-])c2cccnc2c1O (stereo not given) ?
CSN inh: 6.5; TPT1 inhibitor: -0.6; Rpn11 block: active; SUMO HTRF inh: -24.1; HNF4A DNA FP: 4.7; SENP1 inh: -4.3; Rpn11 inh conf: 66.0*; MMP-2 counter: 36.4; Thrombin inh: -7.2

What do the screens show for `O=C(CCCN1C(=O)/C(=C\c2ccccc2)SC1=S)N1CCOCC1`?
CSN inh: 7.3; Rpn11 block: inactive; HNF4A DNA FP: 2.9; SENP1 inh: 0.9

Results for CN1/C(=C\C(=O)COC(=O)Cn2nnc(-c3ccccc3)n2)C(C)(C)c2ccccc21 ?
CSN inh: 22.1; TPT1 inhibitor: -6.2; Rpn11 block: active; SUMO HTRF inh: -18.7; HNF4A DNA FP: 20.1; SENP1 inh: -2.4; Rpn11 inh conf: 44.8*; MMP-2 counter: 2.0; Thrombin inh: 6.4

Results for CCCCNc1c(-c2ccc(OC)c(SC3CCCCC3)c2)nc2cc(C)ccn12 ?
CSN inh: 0.9; TPT1 inhibitor: 2.1; Rpn11 block: inactive; HNF4A DNA FP: 6.8; SENP1 inh: -50.1

Results for O=C(COC(=O)c1ccc(S(=O)(=O)N2CCc3ccccc3C2)cc1)NC1CCS(=O)(=O)C1 (stereo not given) ?
CSN inh: 1.0; TPT1 inhibitor: 0.0; Rpn11 block: active; SUMO HTRF inh: 11.7; HNF4A DNA FP: 0.4; SENP1 inh: 2.2; Rpn11 inh conf: -11.9; MMP-2 counter: 25.4; Thrombin inh: -22.4
